Screening results as filed in PubChem BioAssay.
Compounds with a hit are over-represented: about 9.8% of the library has one in this group of screens.
PMI activator – phosphomannose isomerase (human) activation; purified human PMI, coupled resazurin fluorescence, 20 min; stronger effect = higher value; 1 = vehicle control, 0 substrate-free wells; activation factor at 20 µM; actives 0.005% (n = 190,000); P34949;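 active = activation factor of 2 or more at 20 µM, relative to plate controls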
Target sequence (P34949 whole entry, looked up): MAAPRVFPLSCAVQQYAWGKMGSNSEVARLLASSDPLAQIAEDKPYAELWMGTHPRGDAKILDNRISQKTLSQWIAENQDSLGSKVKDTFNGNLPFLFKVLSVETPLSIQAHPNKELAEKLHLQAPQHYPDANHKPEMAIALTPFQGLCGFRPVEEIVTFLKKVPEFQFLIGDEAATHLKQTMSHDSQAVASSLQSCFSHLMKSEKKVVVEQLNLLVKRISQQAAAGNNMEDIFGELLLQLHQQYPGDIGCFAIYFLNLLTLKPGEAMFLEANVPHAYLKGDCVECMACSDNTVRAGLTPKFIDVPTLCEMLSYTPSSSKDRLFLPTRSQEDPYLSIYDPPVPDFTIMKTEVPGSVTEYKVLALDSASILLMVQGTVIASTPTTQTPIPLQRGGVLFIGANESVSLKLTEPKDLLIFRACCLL
WT yeast gro inh – growth inhibition of WT yeast, mitochondrial fusion screen; actives 2.1% (n = 190,000); mitochondrial fusion phenotypic screen, WT strain; inhibition, % at 10 µM; in the data active = inhibition above about 58%; tested in S. cerevisiae
Lmaj promast – inhibitors of Leishmania major promastigote growth; Leishmania major promastigotes, resazurin fluorescence viability; inhibition, % at 10 µM; actives 9% (n = 200,000); AID 1063; in the data active = inhibition above about 50%;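 also: promastigotes grown with compound for 44 hours at 28 °C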
Rad51 HR inh – Rad51 (human) homologous recombination inhibition; Q06609; hRad51 DNA strand exchange, fluorescence dequenching; inhibition, % at 10 µM; actives 0.085% (n = 200,000); AID 1385;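 active = inhibition above 40% at the single screening dose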;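 also: 0% = DMSO control wells and 100% = blanks with heterologous ssDNA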
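Assay system: Human Rad51 nucleoprotein filaments preassembled on unlabelled ssDNA | Reagent: Donor/quencher-labelled 47-bp dsDNA substrate | Doses: One concentration, 10 µM final | Times: 37 °C 15-min filament assembly, 30-min compound preincubation, 15-min exchange | Technique: Fluorescein emission 520 nm, excitation 485 nm | Benchmarks: Plate control and blank wells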
PMI act satM6P – PMI (human) activation, high substrate; P34949; coupled PMI enzyme assay, resazurin fluorescence, 20 min; stronger effect = higher value; 1 = untreated enzyme, 0 = substrate-free blank; activation factor at 20 µM; actives 0.34% (n = 190,000);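 active = activation factor of 2 or more at 20 µM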
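Material: human phosphomannose isomerase with PGI, G6PDH, diaphorase coupling enzymes; amount: PMI at 15 ng/mL final; also added: Mannose-6-phosphate 1.0 mM (near-saturating) plus 0.22 mM NADP+; incubation: enzyme reaction with compound 20 min at room temperature; signal: resorufin fluorescence (Ex 544/Em 590 nm) from resazurin via diaphorase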
Calpain2 inh – inhibitors of pig calpain II. purified calpain II, fluorogenic peptide substrate, 30 min. actives 0.37% (n = 220,000). inhibition, % at 16 µM. AID 1236;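 active = inhibition above about 50%, limit read from the data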
L major 1uM – blocks Leishmania major promastigote growth at 1 uM, repeat screen | shares compounds with Lmaj promast | L. major promastigote growth, resazurin fluorescence, 48 h | inhibition, % at 1 µM | actives 13% (n = 1,100);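 active = inhibition above about 50% in both repeat tests, limit read from the data; inconclusive = one repeat under the set limit, the other over it; inactive = both repeats under the set limit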
Active calls of the source: *; i = inactive; u = inconclusive; x = no result given.

SMILES | PMI activator | WT yeast gro inh | Lmaj promast | Rad51 HR inh | PMI act satM6P | Calpain2 inh | L major 1uM
CCCCC1=NN(C(=O)c2cccnc2)C(O)(C(F)(F)F)C1 (stereo not drawn) | x | x | x | 4.6 | x | -11.8 | x
CCOC(=O)c1cccc(C(=O)Nc2nc3ccc(OC)cc3s2)n1 | 1.1 | 3.6 | 11.9 | -11.4 | 0.9 | -115.5 | x
O=C(CCc1ccccc1)Nc1nnc(-c2ccccn2)o1 | 1 | 1.1 | 62.3* | -9.9 | 1.1 | -37.9 | 33.7
Brc1cccc(-c2nnc3sc(CNC4CCCC4)cn23)c1 | 0.9 | 15.1 | 84.8* | -8.0 | 1 | -22.2 | u
O=C(CSc1nc(O)cc(=O)[nH]1)N1c2ccccc2CCc2ccccc21 | x | x | x | x | x | -17.8 | x
CCOC(=O)C1=NN(c2ccccc2)C2(S1)SC(C(C)=O)=C(C)N2c1ccccc1 (stereo not drawn) | 0.9 | 71.5* | 61.4* | -1.1 | 1 | 23.1 | 2.8
Nc1ccc2nn(-c3cccc4ccccc34)nc2c1 | 0.6 | 7.2 | 99.4* | 1.0 | 0.4 | i | -8.5
Cc1cccc(NC(=S)NC2CC3CCCC(C2)N3CC(C)C)c1 (stereo not drawn) | 1 | -5.7 | 94.7* | 4.8 | 1 | 10.0 | 5.2
CN(C)S(=O)(=O)c1cccc(C(=O)N2CCc3ccccc32)c1 | 0.9 | 10.0 | 4.6 | -8.0 | 0.9 | -5.6 | x
CNC(=S)N1N=C(c2ccc(C)cc2)CC1c1ccc(OC)c(OC)c1 (stereo not drawn) | 0.7 | 22.7 | 14.2 | x | 0.8 | -3.0 | x
CCN1/C(=C/C=C/c2oc3ccc4ccccc4c3[n+]2CC)Oc2ccc3ccccc3c21 | 0.9 | 76.2 | 100.4* | -393.6 | 0.9 | 26.6 | 101.2*
CCN1CCCC(OC(=O)c2cc(-c3ccccc3Cl)nc3ccccc23)C1 (stereo not drawn) | 1.1 | 15.5 | 77.7* | -6.8 | 1 | 41.5 | 19.1
O=C(Nc1cccc2cccnc12)c1cccnc1 | 0.9 | -43.1 | 24.4 | 10.8 | 1 | -9.2 | x
Oc1cccc(C(O)CNCc2ccc(-c3ccccc3)cc2)c1 (stereo not drawn) | 1 | 17.2 | 90.7* | 5.3 | 1 | 11.7 | -10.5
CCOC(=O)N1CCC2(CC1)C(C#N)=C(N)OC1=C2C(=O)CC(C)C1 (stereo not drawn) | 1 | 34.1 | -2.8 | 5.6 | 1 | -11.1 | x
COCC(=O)N/N=C/c1ccc(Sc2nc3ccccc3s2)o1 | 1 | -1.6 | 81.3* | 6.3 | 1 | -6.3 | -8.3
Cc1cc(C)c(/C=N/n2c(C)cc(C)c(C#N)c2=O)c(C)c1 | 0.9 | 22.7 | 73.0* | -1.1 | 0.9 | 15.1 | 20.4
CCOC(=O)c1c(C)oc2c1C(=O)c1ccccc1C2=O | 1.5 | 42.0 | 97.9* | 1.4 | 1.2 | 16.2 | 14.2
O=C1/C(=C/c2ccc(O)cc2)SC(=S)N1CC1CCCO1 (stereo not drawn) | x | x | x | -188.1 | x | 43.5 | x
COCCNc1nc(SCc2ccccc2)nc2sc3c(c12)CCC3 | 0.9 | 43.1 | 8.5 | -2.8 | 0.9 | -24.0 | x
CCOCCCNC(=O)CN1C(=O)/C(=C\c2ccc(C)cc2)Sc2ccccc21 | 0.9 | 22.2 | 33.2 | 5.5 | 1.1 | -15.8 | x
COc1cc2c(C#N)c(N3CCN(c4ccccc4OC)CC3)nc(N)c2c(N)n1 | 0.5 | 3.0 | 73.2* | -0.3 | 0.5 | -213.2 | 33.2
CCSC1=N/C(=C\c2cccc(F)c2)C(=O)S1 | 1.1 | -5.5 | 59.6* | -0.2 | 1 | 13.9 | -16.4
O=S(=O)(/N=C(/Nc1ccc(F)c(F)c1F)c1ccccc1)c1ccccc1 | 0.9 | -22.4 | 88.6* | 7.2 | 0.9 | 11.3 | -12.3
COc1ccc([N+](=O)[O-])cc1N(CC1CO1)S(=O)(=O)c1ccc(C)cc1 (stereo not drawn) | 1 | -5.6 | 28.8 | -1.4 | 1.1 | -27.1 | x
SMILES | PMI activator | WT yeast gro inh | Lmaj promast | Rad51 HR inh | PMI act satM6P | Calpain2 inh | L major 1uM
O=C(COc1ccc(Cl)cc1)NCCCn1ccnc1 | 1.1 | 3.6 | 6.9 | 10.8 | 0.9 | 6.0 | x
COc1ccc(N2COC3c4cccc5cccc(c45)C32)cc1 (stereo not drawn) | 1 | 17.3 | 75.2* | -33.9 | 0.8 | 10.6 | -3.3
CCC(C)NC(=O)CCSc1ccc(C)cc1 (stereo not drawn) | 1 | 14.8 | -2.0 | x | 0.9 | 20.6 | x
CCC1CCCCN1CC(O)Cn1c2ccccc2n2c(=O)cc(C)c(C#N)c12 (stereo not drawn) | 0.9 | -9.4 | 81.5* | 15.1 | 1 | -10.7 | -12.3
Cc1c(Cl)cccc1N/C(SCC(=O)N1CCCCCC1)=C(/C#N)c1nc2ccccc2s1 | 1 | -18.3 | 99.6* | 6.3 | 1 | -33.2 | 18.7
COc1ccc(/C=C(\C#N)C(=O)OCC(=O)NCc2ccccc2Cl)cc1 | 1 | 4.4 | -7.0 | x | 1 | 12.7 | x
COc1cc(/C=N/NC(N)=S)cc(Br)c1OCc1ccccc1F | 1 | 33.6 | 99.4* | 3.1 | 1 | 13.8 | 22.4
Cc1ccc2nc(N(CCCN(C)C)C(=O)CCc3ccccc3)sc2c1 | 0.9 | 94.4* | 66.5* | -0.6 | 1 | -19.9 | -16.3
O=S(=O)(c1ccc(S(=O)(=O)N2CCCN(Cc3ccccc3)C2)cc1)N1CCCCCC1 | 1 | -6.3 | 75.7* | -1.0 | 1 | 5.6 | 20.2
COc1ccc(C(=O)OC2CCN(C)CC2)cc1 | 1.2 | 22.9 | 12.3 | -1.0 | 1.1 | 12.4 | x
COc1ccc(CSC2=NCCN2)cc1Cl | 1.1 | -9.7 | 99.4* | -5.7 | 1.1 | -25.9 | -10.5
Cc1ccc(NC(=O)N(Cc2ccco2)Cc2cc3cc(C)cc(C)c3nc2Cl)cc1 | 0.9 | -16.2 | 0.6 | x | 1 | 9.7 | x
O=C1C=C(O)c2cccc(O)c2C1=O | x | x | x | 0.5 | x | -4.9 | x
Cc1cc(Br)ccc1-n1[nH]c(C)c(C=Nc2cccc3nsnc23)c1=O | 0.5 | -9.0 | -0.2 | -26.6 | 0.3 | -59.4 | x
Cc1ccc(C2N3CC4([N+](=O)[O-])CN2CC([N+](=O)[O-])(C3)C4(C)C)cc1 (stereo not drawn) | 1 | 23.8 | 65.4* | 17.9 | 1 | 16.3 | 2.5
CN1CCCC1CCNC1C2CC3CC(C2)CC1C3 (stereo not drawn) | 1.1 | 12.1 | 53.2* | x | 1 | 7.2 | -17.7
O=C(NCCc1ccccc1)c1ccc(CS(=O)(=O)Cc2ccccc2F)o1 | 1 | -9.7 | 0.4 | -8.4 | 1.1 | -72.6 | x
COc1cccc(CNC(=O)CCC2CCCN(C(=O)CCn3cncn3)C2)c1 (stereo not drawn) | 0.8 | -9.9 | -2.9 | -4.5 | 0.9 | 0.7 | x
O=C(CSc1cccs1)Nc1ccc2ccccc2c1 | 0.9 | 17.1 | 0.0 | -0.9 | 0.9 | 15.0 | x
O=Cc1ccc(Oc2cc(-c3ccccc3)nc(-c3ccccc3)n2)cc1 | 0.9 | -23.8 | 57.5* | x | 0.9 | -29.3 | -14.2
